High-throughput results as filed in PubChem BioAssay.
ABHD4 inh = ABHD4 inhibitors, primary screen, biochemical, fluorescence polarization, mouse. 0.54% of 370,000 active. inhibition, % at 8.92 µM. purified mABHD4, FP-Rh probe fluorescence polarization;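 active = inhibition exceeding the mean over every tested compound plus 3 SD, cut at about 30% in these data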;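 also: 0% = plate median of compound wells and 100% = S159A mutant with DMSO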
Target sequence (Q8VD66 whole entry, looked up): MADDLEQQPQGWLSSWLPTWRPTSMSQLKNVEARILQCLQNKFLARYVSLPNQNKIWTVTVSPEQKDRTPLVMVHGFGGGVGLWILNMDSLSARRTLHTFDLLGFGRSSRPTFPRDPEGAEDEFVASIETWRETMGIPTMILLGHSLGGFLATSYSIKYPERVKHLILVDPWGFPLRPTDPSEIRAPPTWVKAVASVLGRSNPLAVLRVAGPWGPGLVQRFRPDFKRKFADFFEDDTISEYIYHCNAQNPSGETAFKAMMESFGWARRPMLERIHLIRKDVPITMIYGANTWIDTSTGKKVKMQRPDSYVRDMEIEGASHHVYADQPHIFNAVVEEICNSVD
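Assay system: Wild-type mouse ABHD4 protein | Medium: HEPES pH 7.0 buffer, 150 mM NaCl, 0.01% Pluronic F-127 | Incubation: Enzyme–compound pre-incubation 45 min, then probe 60 min, both 25 °C | Technique: Fluorescence polarization with parallel and perpendicular emission, 525/598 nm | Evaluation: % inhibition of FP-Rh probe binding versus controls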
SIAE inh = human SIAE inhibitors, primary screen, biochemical, fluorescence polarization, FP-Rh probe, 1536-well HTS. Sialate O-acetylesterase (Homo sapiens), Q9HAT2. SIAE FP-Rh probe binding. inhibition, % at 9.66 µM. 0.69% of 370,000 active. AID 1053197, 2014;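 active = inhibition above a cutoff: mean of compounds within the control limits plus 3 SD of those, cut at about 17% in these data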;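 also: 0% = plate median of compound wells and 100% = probe without SIAE protein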
PRMT1 inh = PRMT1 methyltransferase inhibitors, primary screen, biochemical, fluorescence polarization; inhibition, % at 2.79 µM; recombinant PRMT1, activity-based probe fluorescence polarization; AID 652257, 2013; 1.3% of 370,000 active; Protein arginine N-methyltransferase 1 (Homo sapiens), Q99873;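 active = inhibition above about 21% made by adding two undisclosed values, limit read from the data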
HTRA1 inhibitor = HTRA1 serine protease inhibitors, primary screen, biochemical, fluorescence polarization, HTS; Q92743; recombinant HTRA1, FP-rhodamine activity-based probe; inhibition, % at 5.96 µM; 0.5% of 340,000 active; in the data active = inhibition above about 36%;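 also: 0% = enzyme with DMSO and 100% = wells lacking enzyme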
TCR-CD3 inh = inhibitors of human TCR-CD3 interaction, primary screen, biochemical, fluorescence, TAMRA-labeled TCR probe; T-cell receptor (TCR); inhibition, % at 9.4 µM; 0.37% of 360,000 active; AID 651800, 2012; in the data active = inhibition above about 19%;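 also: recombinant mutant TCR 2C K166C tagged with TAMRA read by polarization; 0% = receptor in buffer alone and 100% = receptor with positive control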
SIAE confirm = human SIAE inhibitors, retest, confirmation, biochemical, fluorescence polarization, FP-Rh probe, triplicate; shares compounds with SIAE inh; SIAE FP-Rh activity-based probe; inhibition, % at 9.66 µM; 13% of 2,300 active;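 active = mean inhibition of the replicates above the hit cutoff set in the primary screen, cut at about 17% in these data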;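 also: 0% = SIAE with DMSO and probe and 100% = probe without SIAE; inhibitors lower polarization as more probe stays unbound to SIAE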
* = called active by the depositor; x = no result shown. The list is not random: actives were taken first. Their share in the collection is about 2.6%.

SMILES | ABHD4 inh | SIAE inh | PRMT1 inh | HTRA1 inhibitor | TCR-CD3 inh | SIAE confirm
CC1(c2ccc(Cl)cc2Cl)NC(=O)N(CC(=O)Nc2ccc3[nH]c(=O)[nH]c3c2)C1=O (stereo not given) | 2.5 | 24.0* | -2.2 | -3.1 | 10.9 | 1.9
O=C1NC(c2cccc(Br)c2)=N/C1=C\c1ccco1 | 17.4 | -4.0 | 12.1 | 6.1 | 7.8 | x
CCCCC(=O)NC(c1ccc(OC)cc1)c1ccc2cccnc2c1O (stereo not given) | 3.8 | 7.8 | -1.5 | 18.3 | 5.2 | x
CC(C)C(=O)c1cn(CC(=O)O)c2ccccc12 | -6.8 | 18.9* | -2.0 | -4.0 | 7.3 | 5.4
CN(C)c1cccc2c1C(=O)c1ccccc1C2=O | 23.1 | 4.6 | 2.7 | 26.1 | 1.4 | x
O=C(Nc1ccccc1N1CCOCC1)c1cc(-c2ccncc2)nc2ccccc12 | 6.8 | 22.0* | -2.1 | 9.5 | 2.0 | 1.9
N#CC(=C1C=C(Br)C(=NO)C=C1Cl)c1cccc2ccccc12 | -0.2 | 17.8* | -6.6 | -4.1 | -0.4 | 13.4
COc1cccc(NC(=S)N/N=C2\CC(C)(C)Oc3ccc(O)cc32)c1 | 9.2 | 35.7* | -2.8 | 1.6 | -2.2 | 20.7*
CCCCCN1CCCCC(NC(=O)c2c(F)cccc2F)C1=O (stereo not given) | 2.2 | 9.5 | -1.4 | x | x | x
COc1cccc(C(NC(C)=O)c2ccc3cccnc3c2O)c1 (stereo not given) | 8.1 | 3.0 | -6.3 | 32.2 | -8.1 | x
O=C(CSc1nncs1)Nc1ccc2[nH]c(=O)[nH]c2c1 | 0.2 | 17.2* | -1.9 | -0.8 | 7.6 | 2.1
CC(=O)OC12CCCN(C1)/C(=C/c1cccnc1)C2 (stereo not given) | 5.3 | 3.6 | 2.4 | x | x | x
COc1ccc(CN(CC#Cc2ccc(C)cc2)C(N)=NC(=O)CCc2ccccc2)c(OC)c1 | -9.4 | -7.6 | -1.0 | x | x | x
Cc1cc(C(=O)N/N=C/c2ccc([N+](=O)[O-])s2)n[nH]1 | 8.8 | 1.8 | 11.1 | 6.8 | -5.9 | x
Cc1onc(-c2ccccc2Cl)c1C(=O)NNC(=O)c1ccc(F)cc1 | -2.7 | 3.3 | 0.8 | -1.7 | -1.4 | x
CCCC(C(=O)NC1CCCC1)N(Cc1ccc2c(c1)OCO2)C(=O)c1snc(C(N)=O)c1N (stereo not given) | 0.6 | 23.8* | -2.6 | -0.9 | 3.1 | 2.6
c1ccc(-c2ccc(C3=Nn4c(nnc4-c4ccncc4)SC3)cc2)cc1 | -26.3 | -17.3 | 1.5 | x | x | x
O=C(CCc1c[nH]c2ccccc12)Nc1ccc(Nc2ccncc2)cc1 | 10.2 | 26.1* | 0.7 | x | -4.4 | 21.2*
CC(C(Sc1ccccc1N)c1ccccc1)[N+](=O)[O-] (stereo not given) | 11.3 | 17.1* | 53.0* | -0.8 | -4.3 | 9.5
CCc1nnc(NC(=O)c2ccc(S(=O)(=O)N3CCCC(C)C3)cc2)s1 (stereo not given) | 2.2 | 0.1 | -2.1 | 6.7 | 11.5 | x
COc1ccc2[nH]c(C)c(CCNC(=S)Nc3cccc(C)c3C)c2c1 | 1.1 | 17.7* | 3.3 | -2.5 | 1.4 | 0.1
c1ccc(Cn2ccc3ccc(-c4ccc5ccn(Cc6cccc(-c7cccs7)c6)c5c4)cc32)cc1 | -1.4 | 7.0 | 1.6 | x | x | x
O=C(O)c1ccccc1NS(=O)(=O)c1cccc(C(F)(F)F)c1 | 2.9 | -1.3 | -3.4 | -5.9 | 7.7 | x
CCCN(CCC)C(=O)c1c(NC(=O)CC)sc2c1CCCCC2 | 6.0 | 22.0* | 0.4 | 6.5 | 6.2 | -5.3
Cc1cc(C)nc(SCC(=O)N/N=C/c2cccs2)n1 | 4.8 | 14.5 | 0.2 | 0.0 | 3.7 | x
CCCCc1ccc(C2C3=C(CC(C)(C)CC3=O)NC3=C2C(=O)c2ccccc23)cc1 (stereo not given) | 15.5 | 18.7* | -0.6 | 11.1 | 1.6 | 7.8
Cn1nccc1C(=O)Nc1ccc(S(=O)(=O)N2CCCC2)cc1 | 7.6 | 17.9* | -1.4 | 5.3 | -2.5 | 6.2
CCCC[C@H](C(=O)N(C)c1ccccc1)[C@@H](O)c1ccc2ccccc2c1 | -7.0 | 1.3 | 5.5 | x | x | x
